STAT1 activator = STAT1 signaling activators, primary screen, cell-based, HTS, luciferase reporter; NIH 3T3 STAT1-luciferase reporter, IFN-gamma, luminescence; 100% = IFN-gamma alone, no compound; activation (% of control), % at 5.5 µM; 200,000 tested, 2.6% active;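 active means activation above the screen-wide mean activation plus 3 SD, cut at about 130% in these data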
STAT3 inh-1 = IL-6 driven STAT3 reporter inhibitors, primary screen, U3A cells, luciferase, luminescence, MLSCN library; IL-6 STAT3-luciferase reporter; host cell line lacks STAT1; inhibition, % at 5.5 µM; 190,000 tested, 0.89% active; AID 862, 2007;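 active means inhibition above the mean inhibition across all screened compounds plus 3 SD, cut at about 44% in these data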
NF-kB neuron act = activators of NF-kB expression in neurons, primary screen, cell-based, HTS; 190,000 tested, 1.6% active; human neuronal cells, NF-kB reporter expression; stronger effect = higher value; fold change at 12.5 µM; in the data active means fold change above about 3.3
APP 5'UTR act = activators of APP 5'UTR luciferase reporter, primary screen, SH-SY5Y cells | activation, % at 2 µM | SH-SY5Y APP 5'UTR luciferase reporter, luminescence; zero percent = DMSO vehicle wells | 190,000 tested, 1% active;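 active means activation above a set limit, based on mean plus 3 SD of controls, cut at about 140% in these data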
STAT1 blocker = STAT1 signaling inhibitors, primary screen, cell-based, HTS, luciferase reporter | NIH 3T3 STAT1-luciferase reporter, IFN-gamma, luminescence | inhibition, % at 5.5 µM | 200,000 tested, 0.35% active | AID 920, 2007;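 active means inhibition above a set limit, the mean inhibition across all tested compounds plus 3 SD, cut at about 34% in these data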
STAT3 activator = IL-6 driven STAT3 reporter potentiators, primary screen, U3A cells, luciferase, luminescence, MLSCN library; activation (% of control), % at 5.6 µM; 190,000 tested, 0.91% active; IL-6 STAT3-luciferase reporter; 100% = signal with IL-6 EC80 alone;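 active means activation above the screen-wide mean of compound activation plus 3 SD, cut at about 130% in these data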
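Test system: human U3A cells carrying STAT3-luciferase construct; control set: IL-6-only wells as 100% reference; timing: compound pre-incubation 1 h before IL-6, then 6 h stimulation at 37 °C; also added: IL-6 stimulus at 33 ng/mL final; evaluation: % activation versus median of IL-6-stimulated wells; detection: reporter luminescence signal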
STAT3 inh-2 = STAT3 reporter inhibitors, retest of hits, confirmation, U3A cells, luciferase, luminescence; AID 1265, 2008; inhibition, % at 5.7 µM; IL-6 STAT3 luciferase reporter; cell line lacks STAT1; 1,200 tested, 45% active; shares compounds with STAT3 inh-1;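 active means inhibition above the hit cutoff computed for the primary STAT3 screen, cut at about 44% in these data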
NFkB inh 2 = NF-kB reporter inhibitors in human cells, confirmation, counter-screen for STAT3 inhibitor project, cell-based, HEK293T, luciferase, TNF-alpha stimulus. shares compounds with STAT3 inh-1. TNF-alpha induced. inhibition, % at 5.7 µM. 1,200 tested, 36% active. AID 1308, 2008;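 active means inhibition above the mean of solvent-only control wells plus 3 SD, cutoff set per campaign, cut at about 13% in these data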
STAT1 inh 2 = STAT1 reporter inhibitors, IFN-gamma induced, confirmation, counter-screen for STAT3 inhibitor project, cell-based, NIH 3T3, luciferase luminescence; shares compounds with STAT3 inh-1; NIH 3T3 STAT1-luciferase reporter; inhibition, % at 5.7 µM; 1,200 tested, 27% active; AID 1317, 2008;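 active means inhibition above the mean plus 3 SD of solvent-only control wells, limit set per screening run, cut at about 16% in these data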
Large screens that a line does not name were inactive (follow-up assays come after a bar, where shown). Compounds with a hit are over-represented: about 4.9% of the library has one in this group of screens.

CCN(C(=S)Nc1ccc(Oc2ccccc2)cc1)c1ccccc1	none
O=C1C=C(NC2=CC3OC(c4ccccc4)OCC3OC2=O)CCC1 (stereo not drawn)	STAT3 inh-1 51 | STAT3 inh-2 inactive | NFkB inh 2 21 | STAT1 inh 2 18
O=C(/C=C/Nc1ccc(F)cc1F)c1cccs1	STAT3 inh-1 66, NF-kB neuron act 3.8 | STAT3 inh-2 54 | NFkB inh 2 55 | STAT1 inh 2 33
O=C1/C(=C/c2ccc(N3CCCC3)cc2)NC(=S)N1C1CC1	none
COc1cc(/C=N/NC(=O)c2nonc2C)ccc1O	none
Nc1[nH]n(-c2ccccc2)c(=O)c1N=Nc1ccc2c(c1)OCCO2	STAT3 inh-1 45, APP 5'UTR act 167 | STAT3 inh-2 inactive | NFkB inh 2 inactive | STAT1 inh 2 inactive
O=C(/C=C/Nc1ccccc1F)c1cccs1	STAT3 inh-1 61, NF-kB neuron act 7.2, APP 5'UTR act 175 | STAT3 inh-2 inactive | NFkB inh 2 16 | STAT1 inh 2 inactive
O=C(Nc1ccccn1)c1ccc2c(c1)OCCO2	STAT3 inh-1 51, NF-kB neuron act 4.2 | STAT3 inh-2 inactive | NFkB inh 2 inactive | STAT1 inh 2 inactive
O=C(CSc1nnc(-c2ccccc2)o1)Nc1ccccc1F	STAT3 inh-1 45 | STAT3 inh-2 inactive | NFkB inh 2 inactive | STAT1 inh 2 inactive
O=C(NCCCN1CCOCC1)c1ccc(Br)cc1	STAT3 inh-1 53 | STAT3 inh-2 inactive | NFkB inh 2 inactive | STAT1 inh 2 inactive
CCCC(=O)c1c(NCCO)cc(C)oc1=O	none
Cc1ccc(S(=O)(=O)NCCC(=O)Nc2cccc(Cl)c2)cc1	none
O=C(NCCN1C(=O)S/C(=C\c2cccs2)C1=O)c1ccc(=O)[nH]c1	none
CCC(=O)c1ccc(OCc2ccc(C(=O)c3ccccc3)cc2)cc1	STAT3 inh-1 49.9 | STAT3 inh-2 inactive | NFkB inh 2 inactive | STAT1 inh 2 18.8
Cc1ccc2cc(C#N)c(SCC(=O)NCC3CCCO3)nc2c1 (stereo not drawn)	none
COc1ccc(-c2nnc(SCc3ccccc3F)o2)cc1OC	none
CCN1/C(=C/c2sc(-c3ccccc3C)c[n+]2C)Sc2ccccc21	STAT3 inh-1 91.4 | STAT3 inh-2 93.5 | NFkB inh 2 53.8 | STAT1 inh 2 31.6
CS(=O)(=O)N1CCc2cc(-c3csc(NC(=O)Cc4cccs4)n3)ccc21	STAT3 inh-1 82 | STAT3 inh-2 72 | NFkB inh 2 19 | STAT1 inh 2 inactive
O=C(c1ccc(F)cc1)N1CCN(c2cc(=O)[nH]nc2-c2ccccc2)CC1	none
COc1ccc(C(=O)Nc2ccccc2C(=O)N/N=C/c2ccco2)cc1	STAT3 inh-1 48 | STAT3 inh-2 inactive | NFkB inh 2 18 | STAT1 inh 2 20
CC(C)CN(/C=N/c1sc2c(c1C#N)CCCCC2)CC(C)C	none
COc1ccc(/C=C/C(=O)OCC(=O)Nc2ccc(Cl)c(S(=O)(=O)N(C)C)c2)cc1OC	none
O=C(Nc1nccs1)c1ccc(S(=O)(=O)NCC2CCCCC2)cc1	STAT3 inh-1 71 | STAT3 inh-2 55 | NFkB inh 2 inactive | STAT1 inh 2 inactive
O=C(NCc1ccccc1)c1cc(-c2ccco2)on1	none
CS(=O)(=O)Nc1ccc(C(=O)Nc2ccc3c(c2)OCCO3)cc1	none
O=C(NC1CCCCCCC1)c1cc(COc2ccc3ncccc3c2)on1	STAT3 inh-1 79 | STAT3 inh-2 75 | NFkB inh 2 27 | STAT1 inh 2 17
COc1ccc(-n2cc(-c3ccc(C)cc3)[n+]3c2SCC3)cc1	STAT3 inh-1 69 | STAT3 inh-2 75 | NFkB inh 2 inactive | STAT1 inh 2 23
COc1cc2[nH]c(-c3ccc(C)cc3)cc(=O)c2cc1OC	none
CCOc1ccc(-c2nnc(-c3ccccc3)o2)cc1	STAT3 inh-1 65.8, NF-kB neuron act 4.25 | STAT3 inh-2 inactive | NFkB inh 2 inactive | STAT1 inh 2 inactive
CCCCCCCCC[n+]1cccc2c3ccccc3ccc21	STAT3 inh-1 90 | STAT3 inh-2 89 | NFkB inh 2 57 | STAT1 inh 2 33
c1ccc(-c2cc(-c3nn4c(-c5ccco5)nnc4s3)c3ccccc3n2)cc1	none
Cc1nn(C)c(C)c1NC(=O)CSc1nc(C2CC2)nc2c1cnn2-c1ccccc1	STAT3 inh-1 50 | STAT3 inh-2 inactive | NFkB inh 2 inactive | STAT1 inh 2 inactive
CCCCCCn1ccc(=N)cc1	STAT3 inh-1 70 | STAT3 inh-2 56 | NFkB inh 2 18 | STAT1 inh 2 inactive
Cc1ccc(C(=O)Nc2nc(C)c(C(=O)Nc3ccc4c(c3)CCC4)s2)cc1	none
O=C(Nc1ccc(N2CCCC2)cc1)c1cccc(F)c1	STAT3 inh-1 48, APP 5'UTR act 230 | STAT3 inh-2 inactive | NFkB inh 2 inactive | STAT1 inh 2 inactive
CN(C)C=NC(=O)c1cc(C(=O)c2ccccc2Cl)c[nH]1	none
CCOc1oc(-c2ccc(OC)cc2)nc1C(F)(F)F	none
Cc1ccc(CN=C2Nc3ccccc3CS2)cc1	STAT3 inh-1 59, NF-kB neuron act 6.8, APP 5'UTR act 143 | STAT3 inh-2 inactive | NFkB inh 2 inactive | STAT1 inh 2 inactive
CN(C)c1ccc(N/C=C/C(=O)c2ccco2)cc1	STAT3 inh-1 59.5 (no result: APP 5'UTR act) | STAT3 inh-2 inactive | NFkB inh 2 25.3 | STAT1 inh 2 inactive

From PubChem BioAssay
